Data as given in ChEMBL document CHEMBL1649147, “Antistaphylococcal activity of dihydrophthalazine antifolates, a family of novel antibacterial drugs” (2009).

Columns and labels:
Staphylococcus aureus [1] = test: Antibacterial activity against methicillin-susceptible Staphylococcus aureus ATCC 29213 by broth macrodilution method; format: functional; conditions: ATCC29213
[2] = tested on: coagulase-negative staphylococci; test: Antibacterial activity against Tmp-resistant coagulase-negative staphylococci by agar dilution method
Staphylococcus aureus [3] = test: Antibacterial activity against methicillin-resistant Staphylococcus aureus 145 by broth macrodilution method; format: functional
Staphylococcus aureus [4] = test: Antibacterial activity against vancomycin-resistant Staphylococcus aureus VRS1 by broth macrodilution method; format: functional
How it was run: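 Michigan VRSA strain, one of 12 staphylococci later used in time-kill studies. MIC was determined by broth macrodilution and reported in μg/ml.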

Staphylococcus aureus [5] = test: Antibacterial activity against methicillin-susceptible, vancomycin-intermediate Staphylococcus aureus 505 by broth macrodilution method; format: functional
[6] = tested on: Staphylococcus epidermidis; test: Antibacterial activity against methicillin-susceptible coagulase-negative Staphylococcus epidermidis 051 after 50 passages by agar dilution method; format: functional
How it was run: (§1)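 Daily serial passage for up to 50 days at 35°C for 24 h in 1 ml MHB. Each transfer used 10 µl from the tube nearest the MIC (1–2 dilutions below) with the same turbidity as the drug-free control. MICs were measured by agar dilution, with changes given as log2 steps.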

[7] = tested on: Staphylococcus epidermidis; test: Antibacterial activity against methicillin-resistant coagulase-negative Staphylococcus epidermidis 197 after 50 passages by agar dilution method; format: functional; how it was run: as §1
Staphylococcus aureus [8] = test: Antibacterial activity against methicillin-susceptible, vancomycin-intermediate Staphylococcus aureus 505 after 50 passages by agar dilution method; format: functional
How it was run: (§2)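 Daily serial passage for up to 50 days at 35°C for 24 h in 1 ml MHB. […] Each transfer used 10 µl from the tube nearest the MIC (1–2 dilutions below) with the same turbidity as the drug-free control. […] MICs were measured by agar dilution, with changes given as log2 steps.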

[9] = tested on: coagulase-negative staphylococci; test: Antibacterial activity against methicillin-susceptible coagulase-negative staphylococci by agar dilution method
[10] = tested on: Staphylococcus epidermidis; test: Antibacterial activity against methicillin-resistant coagulase-negative Staphylococcus epidermidis 225 by broth macrodilution method; format: functional
Staphylococcus aureus [11] = test: Antibacterial activity against methicillin-resistant Staphylococcus aureus 507 by broth macrodilution method; format: functional
Staphylococcus aureus [12] = test: Antibacterial activity against Tmp-susceptible Staphylococcus aureus by agar dilution method; format: functional
How it was run: (§3)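 MICs by agar dilution on Mueller-Hinton agar following CLSI guidelines. S. aureus ATCC 29213 and E. faecalis ATCC 29212 were run as quality controls with each set, and test-strain MICs were kept only if control MICs fell within acceptable ranges.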

Staphylococcus aureus [13] = test: Antibacterial activity against methicillin-susceptible Staphylococcus aureus 505 by broth macrodilution method; format: functional
[14] = tested on: Staphylococcus epidermidis; test: Antibacterial activity against methicillin-susceptible coagulase-negative Staphylococcus epidermidis 057 by broth macrodilution method; format: functional
Staphylococcus aureus [15] = test: Antibacterial activity against methicillin-resistant and vancomycin-resistant Staphylococcus aureus VRS1 after 50 passages by agar dilution method; format: functional; how it was run: as §2
[16] = tested on: Staphylococcus epidermidis; test: Antibacterial activity against methicillin-resistant coagulase-negative Staphylococcus epidermidis 345 by broth macrodilution method; format: functional
Staphylococcus aureus [17] = test: Antibacterial activity against methicillin-resistant and vancomycin-resistant Staphylococcus aureus VRS1 by agar dilution method; format: functional
How it was run: (§4)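 Agar dilution on Mueller-Hinton agar per CLSI guidelines. S. aureus ATCC 29213 and E. faecalis ATCC 29212 were run with each set, and test MICs were accepted only when the control strains fell within acceptable ranges.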

Staphylococcus aureus [18] = test: Antibacterial activity against Tmp-susceptible coagulase-negative Staphylococcus aureus by agar dilution method; format: functional; how it was run: as §3
[19] = tested on: Staphylococcus epidermidis; test: Antibacterial activity against methicillin-resistant coagulase-negative Staphylococcus epidermidis 197 by broth macrodilution method; format: functional
Staphylococcus aureus [20] = test: Antibacterial activity against methicillin-resistant Staphylococcus aureus ATCC 43300 after 50 passages by agar dilution method; format: functional; conditions: ATCC43300
How it was run: (§5)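 Serial passage under drug. Inoculum was ~1 × 10^6 CFU/ml from overnight MHA growth, in 1 ml MHB at 35°C for 24 h. Drug ranged from 4 log2 steps above to 3 log2 steps below the MIC. […] MIC change is given as log2 steps.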

[21] = tested on: Staphylococcus epidermidis; test: Antibacterial activity against methicillin-resistant, Linezolid non-susceptible coagulase-negative Staphylococcus epidermidis 345 by agar dilution method; format: functional
Staphylococcus aureus [22] = test: Antibacterial activity against methicillin-resistant Staphylococcus aureus 145 after 50 passages by agar dilution method; format: functional; how it was run: as §5
[23] = tested on: Staphylococcus epidermidis; test: Antibacterial activity against methicillin-resistant, vancomycin-intermediate coagulase-negative Staphylococcus epidermidis 225 after 50 passages by agar dilution method; format: functional; how it was run: as §2
Staphylococcus aureus [24] = test: Antibacterial activity against Tmp-resistant Staphylococcus aureus by agar dilution method; format: functional; how it was run: as §3
[25] = tested on: Staphylococcus epidermidis; test: Antibacterial activity against methicillin-resistant coagulase-negative Staphylococcus epidermidis 074 by broth macrodilution method; format: functional
[26] = tested on: Staphylococcus epidermidis; test: Antibacterial activity against methicillin-resistant, vancomycin-intermediate coagulase-negative Staphylococcus epidermidis 225 by agar dilution method; format: functional; how it was run: as §4
[27] = tested on: Staphylococcus epidermidis; test: Antibacterial activity against methicillin-susceptible coagulase-negative Staphylococcus epidermidis 051 by broth macrodilution method; format: functional
Staphylococcus aureus [28] = test: Antibacterial activity against methicillin-susceptible Staphylococcus aureus ATCC 29213 after 50 passages by agar dilution method; format: functional; conditions: ATCC29213; how it was run: as §2
[29] = tested on: coagulase-negative staphylococci; test: Antibacterial activity against Tmp-susceptible coagulase-negative staphylococci by agar dilution method
[30] = tested on: Staphylococcus epidermidis; test: Antibacterial activity against methicillin-resistant, Linezolid non-susceptible coagulase-negative Staphylococcus epidermidis 345 after 50 passages by agar dilution method; format: functional; how it was run: as §1
[31] = tested on: Staphylococcus epidermidis; test: Antibacterial activity against methicillin-susceptible coagulase-negative Staphylococcus epidermidis 057 after 50 passages by agar dilution method; format: functional; how it was run: as §1
Staphylococcus aureus [32] = test: Antibacterial activity against methicillin-resistant Staphylococcus aureus by agar dilution method; format: functional; how it was run: as §4
Staphylococcus aureus [33] = test: Antibacterial activity against methicillin-susceptible Staphylococcus aureus by agar dilution method; format: functional; how it was run: as §4
Staphylococcus aureus [34] = test: Antibacterial activity against methicillin-resistant Staphylococcus aureus ATCC 43300 by broth macrodilution method; format: functional; conditions: ATCC43300
[35] = tested on: coagulase-negative staphylococci; test: Antibacterial activity against methicillin-resistant coagulase-negative staphylococci by agar dilution method
Staphylococcus aureus [36] = test: Antibacterial activity against methicillin-susceptible, vancomycin-intermediate Staphylococcus aureus 505 after 9 passages by agar dilution method; format: functional; how it was run: as §2
[37] = tested on: Staphylococcus epidermidis; test: Antibacterial activity against methicillin-susceptible coagulase-negative Staphylococcus epidermidis 057 after 9 passages by agar dilution method; format: functional; how it was run: as §2
[38] = tested on: Staphylococcus epidermidis; test: Antibacterial activity against methicillin-susceptible coagulase-negative Staphylococcus epidermidis 051 after 9 passages by agar dilution method; format: functional; how it was run: as §2
Staphylococcus aureus [39] = test: Antibacterial activity against methicillin-susceptible Staphylococcus aureus ATCC 29213 after 9 passages by agar dilution method; format: functional; conditions: ATCC29213; how it was run: as §2
[40] = tested on: Staphylococcus epidermidis; test: Antibacterial activity against methicillin-resistant coagulase-negative Staphylococcus epidermidis 197 after 12 passages by agar dilution method; format: functional; how it was run: as §2
[41] = tested on: Staphylococcus epidermidis; test: Antibacterial activity against methicillin-resistant, Linezolid non-susceptible coagulase-negative Staphylococcus epidermidis 345 after 9 passages by agar dilution method; format: functional; how it was run: as §2
[42] = tested on: Staphylococcus epidermidis; test: Antibacterial activity against methicillin-resistant, vancomycin-intermediate coagulase-negative Staphylococcus epidermidis 225 after 11 passages by agar dilution method; format: functional; how it was run: as §2
Staphylococcus aureus [43] = test: Antibacterial activity against methicillin-resistant Staphylococcus aureus 145 after 10 passages by agar dilution method; format: functional
Staphylococcus aureus [44] = test: Antibacterial activity against methicillin-resistant Staphylococcus aureus ATCC 43300 after 9 passages by agar dilution method; format: functional; conditions: ATCC43300; how it was run: as §5

CN(C)c1ccc(O)c2c1C[C@H]1C[C@H]3[C@H](N(C)C)C(O)=C(C(N)=O)C(=O)[C@@]3(O)C(O)=C1C2=O [MINOCYCLINE]
0.25 mg/L: MIC90 (Staphylococcus aureus [12]) | MIC [16] | MIC50 (Staphylococcus aureus [24]) | MIC [25] | MIC90 (Staphylococcus aureus [33]) | MIC50 [35]
8 mg/L: MIC (Staphylococcus aureus [22]) | MIC90 (Staphylococcus aureus [24])
0.5 mg/L: MIC50 [2] | MIC90 [2] | MIC90 [9] | MIC [14] | MIC (Staphylococcus aureus [17]) | MIC [21]
0.06 mg/L: MIC (Staphylococcus aureus [18])
0.125 mg/L: MIC (Staphylococcus aureus [1]) | MIC (Staphylococcus aureus [5]) | MIC [9] | MIC [10] | MIC50 (Staphylococcus aureus [12]) | MIC (Staphylococcus aureus [13]) | MIC [19] | MIC [26] | MIC [27] | MIC50 [29] | MIC50 (Staphylococcus aureus [32]) | MIC50 (Staphylococcus aureus [33]) | MIC (Staphylococcus aureus [34])
2 mg/L: MIC [7] | MIC (Staphylococcus aureus [11]) | MIC (Staphylococcus aureus [15]) | MIC (Staphylococcus aureus [28]) | MIC [31] | MIC90 (Staphylococcus aureus [32])
4 mg/L: MIC (Staphylococcus aureus [3]) | MIC [6]
1 mg/L: MIC (Staphylococcus aureus [4]) | MIC (Staphylococcus aureus [8]) | MIC (Staphylococcus aureus [20]) | MIC [23] | MIC90 [29] | MIC [30] | MIC90 [35]

CO[C@H]1/C=C/O[C@@]2(C)Oc3c(C)c(O)c4c(O)c(c(/C=N/N5CCN(C)CC5)c(O)c4c3C2=O)NC(=O)/C(C)=C\C=C\[C@H](C)[C@H](O)[C@@H](C)[C@@H](O)[C@@H](C)[C@H](OC(C)=O)[C@@H]1C [RIFAMPIN]
0.008 mg/L: MIC (Staphylococcus aureus [1]) | MIC50 [2] | MIC (Staphylococcus aureus [3]) | MIC [21] | MIC50 (Staphylococcus aureus [24]) | MIC50 [29] | MIC50 (Staphylococcus aureus [33]) | MIC50 [35]
≤ 0.004 mg/L: MIC [9] | MIC (Staphylococcus aureus [18])
0.03 mg/L: MIC [10] | MIC (Staphylococcus aureus [13]) | MIC [14] | MIC [19] | MIC [25]
0.004 mg/L: MIC (Staphylococcus aureus [34])
2 mg/L: MIC90 [35]
> 32 mg/L: MIC (Staphylococcus aureus [17])
0.016 mg/L: MIC (Staphylococcus aureus [5]) | MIC90 [9] | MIC50 (Staphylococcus aureus [12]) | MIC90 (Staphylococcus aureus [12]) | MIC [16] | MIC [26] | MIC [27] | MIC90 [29] | MIC50 (Staphylococcus aureus [32]) | MIC90 (Staphylococcus aureus [32]) | MIC90 (Staphylococcus aureus [33])
4 mg/L: MIC (Staphylococcus aureus [11])
> 16 mg/L: MIC90 [2] | MIC90 (Staphylococcus aureus [24])
> 128 mg/L: MIC (Staphylococcus aureus [36]) | MIC [37] | MIC (Staphylococcus aureus [4]) | MIC [38] | MIC (Staphylococcus aureus [39]) | MIC [40] | MIC [41] | MIC [42] | MIC (Staphylococcus aureus [43]) | MIC (Staphylococcus aureus [44])

CN[C@H](CC(C)C)C(=O)N[C@H]1C(=O)N[C@@H](CC(N)=O)C(=O)N[C@H]2C(=O)N[C@H]3C(=O)N[C@H](C(=O)N[C@H](C(=O)O)c4cc(O)cc(O)c4-c4cc3ccc4O)[C@H](O)c3ccc(c(Cl)c3)Oc3cc2cc(c3O[C@@H]2O[C@H](CO)[C@@H](O)[C@H](O)[C@H]2O[C@H]2C[C@](C)(N)[C@H](O)[C@H](C)O2)Oc2ccc(cc2Cl)[C@H]1O [VANCOMYCIN]
2 mg/L: MIC50 [2] | MIC90 [2] | MIC90 [9] | MIC90 (Staphylococcus aureus [12]) | MIC90 [29] | MIC90 (Staphylococcus aureus [32]) | MIC90 (Staphylococcus aureus [33]) | MIC50 [35] | MIC90 [35]
16 mg/L: MIC [23]
4 mg/L: MIC90 (Staphylococcus aureus [24])
> 256 mg/L: MIC (Staphylococcus aureus [4])
> 32 mg/L: MIC (Staphylococcus aureus [17])
8 mg/L: MIC (Staphylococcus aureus [8]) | MIC [10] | MIC [26]
1 mg/L: MIC50 (Staphylococcus aureus [12]) | MIC50 (Staphylococcus aureus [24]) | MIC50 [29] | MIC50 (Staphylococcus aureus [32]) | MIC50 (Staphylococcus aureus [33])
